Most compounds without a hit are left out; they make up all but 2.3% or so of the library.
TAAR1 antagonist = human TAAR1 antagonism; Q96RJ0; CHO RD-HGA16 TAAR1, Fluo-8 calcium fluorescence, antagonist; inhibition, % at 3 µM; 1.5% of 360,000 active;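 active means inhibition above a per-plate cutoff, the mean inhibition of test compounds on that plate plus 3 SD, cut at about 49% in these data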
Target sequence (Q96RJ0 whole entry, looked up): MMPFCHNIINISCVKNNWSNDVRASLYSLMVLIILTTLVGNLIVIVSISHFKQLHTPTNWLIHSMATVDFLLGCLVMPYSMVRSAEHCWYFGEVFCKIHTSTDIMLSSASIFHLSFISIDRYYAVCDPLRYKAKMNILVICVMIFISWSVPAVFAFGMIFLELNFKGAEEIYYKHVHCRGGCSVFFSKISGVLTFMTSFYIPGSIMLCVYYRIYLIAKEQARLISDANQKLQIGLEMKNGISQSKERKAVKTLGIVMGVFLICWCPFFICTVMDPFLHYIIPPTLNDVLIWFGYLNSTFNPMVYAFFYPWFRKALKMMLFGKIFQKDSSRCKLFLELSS
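Assay system: RD-HGA16 CHO cells with stable hTAAR1 and Gα16 / Reagent: EC80 β-phenethylamine stimulus / Doses: 3 µM, single point / Timing: dye loading 75 min at 37 °C, then 30 min room temperature / Measured by: Fluo-8 intracellular calcium dye fluorescence, real-time kinetic reads / Controls: vehicle wells and EC80 agonist wells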
OXTR potentiator = potentiators of human oxytocin receptor | activation, % at 3 µM | AID 2445 | CHO-OTR cells, Fluo-8 calcium fluorescence, potentiator mode; 0% = oxytocin EC15, 100% = EC100 | P30559 | 0.061% of 320,000 active;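 active means activation above that plate's cutoff, the mean activation of tested compounds plus 3 SD, cut at about 6.6% in these data, passing the limit was not always enough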
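Assay system: CHO cell line stably expressing human OTR | Also added: Oxytocin at about EC15, sub-maximal agonist stimulus | Times: Compound 6 min at room temperature before oxytocin, 100 s read | Measured by: Fluo-8 intracellular calcium fluorescence, ex 470-495, em 515-575 nm | Controls: EC15 oxytocin alone as 0%, 75 nM oxytocin as 100%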
TAAR1 agonist = human TAAR1 agonism | 0.99% of 360,000 active | CHO RD-HGA16 TAAR1, Fluo-8 calcium fluorescence; vehicle wells 0%, saturating PEA agonist 100% | activation, % at 3 µM | Q96RJ0 | AID 624467;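 active means activation above the mean activation of all test compounds in the run plus 3 SD, cut at about 38% in these data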
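Test system: RD-HGA16 (CHO) cells co-expressing Gα16 and hTAAR1; dosing: one-point dosing at 3 µM (nominal); timing: 17-24 h seeding, 75 min 37 °C dye, 30 min RT; signal: kinetic Fluo-8 calcium fluorescence; read-out basis: % activation relative to PEA EC100 response; controls: DMSO and PEA EC100; replicates: n 1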
V1R ag counter = V1a receptor agonism, counter-screen for OXTR agonists; P37288; 0.25% of 320,000 active; AID 2797; CHO-V1R cells, Fluo-8 calcium fluorescence, agonist mode; 0% DMSO, 100% 3 nM vasopressin; activation, % at 3 µM;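 active means activation above the mean activation of all tested compounds plus 3 SD, per screening run, cut at about 20% in these data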;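 further: signal is peak over basal fluorescence ratio across a 100 second FLIPR read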
OXTR ag = activates the human oxytocin receptor; 0.32% of 320,000 active; AID 2435; CHO-OTR cells, Fluo-8 calcium fluorescence; normalized: DMSO 0%, oxytocin 100%; activation, % at 3 µM; P30559;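 active means activation above the mean of all tested compounds plus 3 SD, cutoff set per screening run, cut at about 20% in these data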;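 further: peak over basal fluorescence ratio from a 100 s FLIPR kinetic read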
TAAR1 ag conf = confirmation of human TAAR1 agonists; shares compounds with TAAR1 agonist; activation, % at 3 µM; 82% of 2,400 active; CHO RD-HGA16 TAAR1, Fluo-8 calcium fluorescence; scaled: DMSO 0%, maximal phenethylamine 100%; AID 651783;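 active means activation above a cutoff set at the run's mean compound activation plus 3 SD, cut at about 39% in these data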
Ga16 nonsel ag = nonselective agonist in parental cells, TAAR1 agonist counter-screen; 50% of 2,400 active; activation, % at 3 µM; CHO-Ga16 parental, Fluo-8 calcium fluorescence; normalized to maximal ATP response, DMSO zero; AID 651787; shares compounds with TAAR1 agonist;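 active means activation above the run cutoff, the mean activation over all tested wells plus 3 SD, cut at about 12% in these data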
TAAR1 desens = counter-screen for human TAAR1 agonists: agonists that desensitize TAAR1. shares compounds with TAAR1 agonist. CHO RD-HGA16 hTAAR1, Fluo-8 calcium, beta-PEA response inhibition. inhibition, % at 3 µM. 46% of 2,400 active. AID 651951;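 active means inhibition above the run cutoff, the mean inhibition of all test compounds plus 3 SD, cut at about 49% in these data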;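 further: beta-PEA stimulus applied at its EC80; loss of beta-PEA calcium signal after compound pretreatment read as receptor desensitization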
Ga16 antag count = counter-screen for TAAR1 agonists: nonselective Ga16 antagonists; 39% of 2,400 active; shares compounds with TAAR1 agonist; AID 651952; inhibition, % at 3 µM; CHO-Ga16 ATP-induced calcium, Fluo-8 fluorescence;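 active means inhibition above the plate's mean compound inhibition plus 3 SD, computed per plate, cut at about 22% in these data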
Numbers stand for hits; . = inactive; / = no result given.

SMILES	TAAR1 antagonist	OXTR potentiator	TAAR1 agonist	V1R ag counter	OXTR ag	TAAR1 ag conf	Ga16 nonsel ag	TAAR1 desens	Ga16 antag count
CC(C)C[C@H]1CN=C(Nc2ccccc2)N1CCCC1CCCC1	.	.	57.2	.	.	73.9	35.8	.	24.2
COC(=O)c1ccc(COc2ccc(-c3nn[nH]n3)cc2)cc1	.	.	51	.	.	.	.	.	.
CCCCN(CCCC)CCNC(=O)c1cn(CC)c2ccc(S(=O)(=O)N(C)C3CCCCC3)cc2c1=O	.	.	.	.	.	/	/	/	/
COc1ccc(-c2ccccc2)c2oc(-c3ccco3)cc(=O)c12	/	.	/	.	.	/	/	/	/
CN(CCc1ccccc1)C(C(=O)c1ccc2c(c1)OCO2)c1nnnn1-c1ccccc1NC(=O)OC(C)(C)C (stereo not given)	78	/	86	/	/	85	.	82	.
COc1ccc(-c2ccc3c(n2)CCCN3S(=O)(=O)c2ccc(F)cc2)cc1	.	/	.	/	/	/	/	/	/
CC(C)CN1CC(C)C(=O)N(c2ccccc2)C1=O (stereo not given)	.	/	63	/	/	.	.	.	.
CCOC(=O)c1ccc(NC(=S)NCCc2ccccc2F)cc1	.	.	70	.	.	89	.	86	33
O=C(CCCn1c(=S)[nH]c2cc3c(cc2c1=O)OCO3)NCCc1ccccc1Cl	.	.	52	.	.	.	.	.	.
O=C(N/N=C/c1cccnc1)c1cc(-c2cccs2)nc2ccccc12	.	.	.	.	.	/	/	/	/
c1ccc(C[C@H]2CN=C(Nc3ccccc3)N2CCCC2CCCCC2)cc1	.	.	46.9	.	.	.	.	.	.
CC1(c2ccc(OC(F)F)cc2)NC(=O)N(CC(=O)Nc2cccc(F)c2)C1=O (stereo not given)	98	.	138	31	53	120	84	97	72
COc1cccc(Nc2nc(C(N)COCc3ccccc3)cs2)n1 (stereo not given)	.	/	59	/	/	80	.	56	.
NNC(=S)NCCc1ccccc1	/	.	/	.	.	/	.	/	.
CCN1/C(=C/C(C)=O)Sc2ccc(OC)cc21	.	.	.	.	.	/	/	/	/
O=C(Nc1ccccc1F)c1ccc(CNS(=O)(=O)c2cccc(C(F)(F)F)c2)cc1	.	.	46	.	.	.	16	.	.
Cc1ccccc1-n1c(C)cc(/C=C(\C#N)C(=O)NCC2CCCO2)c1C (stereo not given)	.	.	.	.	.	/	/	/	/
COc1cccc(Nc2nc(C(N)Cc3ccc(F)cc3)cs2)n1 (stereo not given)	.	/	62	/	/	38	20	.	29
NS(=O)(=O)c1ccc(CNC(=O)c2cc(-c3cccnc3)nc3ccccc23)cc1	.	.	.	.	.	/	/	/	/
CC1(c2ccc(Cl)cc2)NC(=O)N(CC(=O)N2CCc3ccccc32)C1=O (stereo not given)	72.7	.	96.9	27.9	40.1	114.0	74.2	77.0	55.1
CCn1nc(C(=O)OCC(=O)NCCN2C(=O)CSC2=O)c2ccccc2c1=O	.	.	.	.	.	/	/	/	/
O=C(NC(=S)NNC(=O)c1ccco1)c1ccc(Br)cc1	.	.	94	.	.	92	72	.	32

Assay outcomes deposited in PubChem BioAssay by The Scripps Research Institute Molecular Screening Center.
